Compound activity deposited in PubChem BioAssay by several laboratories.
Beta apoptosis = blocks beta cell apoptosis; AID 435005; INS-1E cytokine-induced death, ATP luminescence, 48 h; percent of positive-control rescue, neutral wells zero; protection from apoptosis, % (no concentration beside the values); hit rate 0.8% among 300,000;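 active means Every replicate reaches about 75%, or at least half do and their mean reaches it too, limit read from the data; inconclusive means At least half of replicates reach the limit but their mean does not; inactive means Under half of replicates reach the limit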;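 further: 0% = cytokine-treated negative control wells and 100% = positive control rescue; higher means more ATP so stronger rescue from cytokine killing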
SKKanGAS inh = SKKanGAS growth inhibition. S. pyogenes SKKanGAS, kanamycin growth, BacTiter-Glo, 6 h. inhibition, % at 7.5 µM. hit rate 1.3% among 300,000;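 active means mean replicate score, as percent of positive control median, at least 50; inconclusive means mean below 50 but one replicate at or above 50; inactive means mean and every replicate below 50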;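 further: strain carries kanamycin resistance gene driven by streptokinase promoter and grows in 40 µg/ml kanamycin; loss of luminescence reflects streptokinase promoter inhibition or plain growth inhibition; 0% = median of DMSO wells and 100% = positive control at its reference dose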
Mdm2-MdmX inh = human Mdm2/MdmX binding inhibition; inhibition, % at 8 µM; SaOS-2 split-luciferase Mdm2/MdmX complementation, luminescence; hit rate 3% among 330,000;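 active means inhibition of at least 50% at 8 µM in the primary screen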
Target sequence (O15151 whole entry, looked up): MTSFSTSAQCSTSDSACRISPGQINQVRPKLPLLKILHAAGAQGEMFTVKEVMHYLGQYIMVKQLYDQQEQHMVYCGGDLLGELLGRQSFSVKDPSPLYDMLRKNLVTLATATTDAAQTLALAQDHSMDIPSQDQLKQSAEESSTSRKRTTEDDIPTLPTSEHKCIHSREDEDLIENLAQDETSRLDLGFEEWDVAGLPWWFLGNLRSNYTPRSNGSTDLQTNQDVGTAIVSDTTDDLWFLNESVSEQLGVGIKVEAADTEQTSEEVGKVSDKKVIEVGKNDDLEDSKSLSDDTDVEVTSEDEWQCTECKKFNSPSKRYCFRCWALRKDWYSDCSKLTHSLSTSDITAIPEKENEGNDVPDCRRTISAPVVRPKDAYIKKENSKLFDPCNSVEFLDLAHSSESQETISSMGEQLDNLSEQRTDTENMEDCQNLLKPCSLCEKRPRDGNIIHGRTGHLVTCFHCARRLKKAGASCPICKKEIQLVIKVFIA
Target sequence (Q00987 whole entry, looked up): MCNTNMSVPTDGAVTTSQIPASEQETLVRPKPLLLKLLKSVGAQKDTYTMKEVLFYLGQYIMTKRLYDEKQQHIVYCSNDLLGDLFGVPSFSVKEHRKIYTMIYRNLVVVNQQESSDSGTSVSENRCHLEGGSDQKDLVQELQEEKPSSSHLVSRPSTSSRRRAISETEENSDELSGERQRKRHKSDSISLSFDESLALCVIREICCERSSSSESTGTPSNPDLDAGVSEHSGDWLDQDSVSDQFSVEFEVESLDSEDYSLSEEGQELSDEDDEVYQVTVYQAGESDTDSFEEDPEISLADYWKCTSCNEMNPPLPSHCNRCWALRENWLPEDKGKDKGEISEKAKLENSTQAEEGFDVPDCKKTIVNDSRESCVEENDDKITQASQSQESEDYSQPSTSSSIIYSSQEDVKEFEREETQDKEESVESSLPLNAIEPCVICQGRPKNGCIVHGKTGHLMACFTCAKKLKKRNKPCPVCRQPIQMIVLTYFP
Calb FLC = C. albicans growth modulation with fluconazole; C. albicans CaCi-2 (fluconazole-resistant clinical isolate) + fluconazole, Alamar Blue growth, 48 h; growth inhibition, % (concentration not given with the values); hit rate 0.57% among 300,000; AID 1979;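 active means growth inhibition above about 58% in most replicates, limit read from the data, passing the limit was not always enough; inconclusive means exactly half the replicates above a set limit; inactive means most replicates below a set limit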;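 further: all wells also contain fluconazole at 8 µg/ml as a sub-toxic cotreatment; 0% = median of DMSO wells and 100% = median of geldanamycin control wells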
T cruzi inh = T. cruzi replication inhibition | hit rate 1.4% among 300,000 | T. cruzi beta-gal in NIH3T3, luminescence, 90 h | inhibition, % (no concentration beside the values);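 active means mean inhibition across valid replicates above about 55%, limit read from the data; inconclusive means mean below that limit but half or more replicates reach it; inactive means mean below it, under half of replicates reach it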;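 further: signal also drops with host cell toxicity which is not excluded here; 0% = plate median of DMSO wells and 100% = zero luminescence signal; higher percent means less beta-gal luminescence so fewer parasites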
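Material: NIH/3T3 host cells with β-galactosidase reporter T. cruzi; Input: 5,000 host fibroblasts per well; Medium: DMEM, 2% fetal bovine serum; Compound: 50 nL DMSO compound solution per well; Schedule: 3 h host attachment, then at least 90 h co-culture; Detection: luminescent β-galactosidase signal after 60 min lysis.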
CSC inhib = blocks cancer stem cells. AID 2717. inhibition, % at 7.5 µM. hit rate 1.1% among 300,000. cancer stem cell-like cells viability, luminescence; in the data active means inhibition above about 75%; inconclusive means no clear call, values can overlap the other calls; tested in HMLE shEcad cells
Mdm2-MdmX conf = human Mdm2/MdmX binding inhibition, confirmed. shares compounds with Mdm2-MdmX inh. luminescent assay. inhibition, % at 8 µM. hit rate 55% among 10,000; in the data active means inhibition above about 40%
FLuc counter = counter-screen for Mdm2/MdmX inhibitors: full-length luciferase; SaOS-2 full-length luciferase counterscreen, luminescence; hit rate 77% among 6,200; AID 504607; inhibition, % at 8 µM; shares compounds with Mdm2-MdmX inh;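 active means mean inhibition at 8 µM reaching about 37%, which flags the compound as non-specific, limit read from the data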;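 further: p53-null SaOS-2 cells with luciferase driven by a doxycycline-inducible promoter; compound on cells about two nights before reading with doxycycline added after day one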
Active calls of the source: *; ? = inconclusive; . = no result shown. Only some compounds are listed: those with a hit (about 5.7% of all), similar ones and a draw of the others.

SMILES | Beta apoptosis | SKKanGAS inh | Mdm2-MdmX inh | Calb FLC | T cruzi inh | CSC inhib | Mdm2-MdmX conf | FLuc counter
COC(=O)c1ccc(/C=C/c2c(-c3ccsc3)oc3ccc(N4CCOCC4)cc23)cc1 | 0 | 28 | 57* | 1 | 22 | 109* | 10 | .
CC1CN(S(=O)(=O)c2cccc(C(=O)NCCc3ccc(S(N)(=O)=O)cc3)c2)CC(C)O1 (stereo not drawn) | -4 | . | 25 | . | . | -18 | . | .
O=S(=O)(c1cccs1)N1CCN(c2ccnc3cc(Cl)ccc23)CC1 | . | 2 | 57* | -5 | 3 | . | 23 | .
Cn1ncc2c(Nc3ccc(-c4ccccc4)cc3)ncnc21 | 10 | 17 | 76* | ? | -4 | -10 | 48* | 73*
O=C1/C(=C/c2cccnc2)CC/C1=C\c1cccnc1 | -16 | -5 | 12 | 10 | 2 | 27 | . | .
NC(=O)c1nc(-c2cccs2)nc2c1[nH]c(=O)n2-c1ccc(F)cc1 | 42 | -11 | 100* | 3 | -18 | 18 | 67* | 81*
CC(C)Oc1ccc(C(=O)OCC(=O)N2CCCc3ccccc32)cc1 | 1 | -5 | -3 | -18 | -11 | -6 | . | .
O=C(COc1ccc2c(c1)OCO2)Nc1ccc2c(c1)oc1ccccc12 | 1 | 1 | 50* | 9 | 2 | -5 | -19 | .
CCn1cc(C(=O)NC2CCCc3c2cnn3-c2cccc(C)c2C)cn1 (stereo not drawn) | . | 0 | 84* | 0 | -38 | -2 | 92* | 37*
CC(C)c1cccc(C(C)C)c1OC(=O)[C@H]1OC(c2ccc(Br)cc2)=C[C@@H]1c1ccc(Br)cc1 | 16 | . | 61* | . | . | 111* | -3 | .
CCOc1ccccc1NC(=O)CCCc1nc2ccccc2c(=O)[nH]1 | 7 | 3 | 65* | -14 | -13 | 17 | 49* | 56*
Cc1onc(-c2ccccc2Cl)c1C(=O)NCc1cccnc1 | -4 | -2 | -23 | 7 | -7 | 6 | . | .
c1ccc(/N=C2\N=C(Nc3ccccn3)c3ccccc32)nc1 | 103* | 60* | 72* | 1 | 65* | 52 | 5 | .
Cc1cccc(OCC(=O)NCC(=O)N/N=C/c2ccc(O)cc2O)c1 | 19 | 1 | 46 | 0 | 2 | 60 | . | .
CCOc1cc2[nH]c(=O)n(CCC(=O)N3CCN(c4ccccc4OC)CC3)c(=O)c2cc1OCC | -11 | 3 | -9 | 9 | -2 | -5 | . | .
COc1ccc(C(=O)Nc2sc3c(c2C(=O)O)CC(C)(C)OC3)cc1 | -9 | 5 | 3 | -14 | -23 | 51 | . | .
COC(=O)[C@@]12CCCCN1[C@H](c1ccc(-c3ccc4c(c3)OCO4)c(OC)c1)[C@@H]1C(=O)N(C)C(=O)[C@@H]12 | -10 | . | 21 | . | . | -9 | . | .
Nc1nc(/C=C/c2cccnc2)nc(-c2ccccc2O)n1 | 4 | 6 | 76* | 19 | -18 | 21 | 73* | 64*
CCC(C)NCCOc1ccc(Br)cc1 (stereo not drawn) | 2 | -3 | -37 | -6 | -8 | 0 | . | .
CCC(C)N1C(=O)S/C(=C/c2ccc3c(c2)n(C)c(=O)n3C)C1=O (stereo not drawn) | . | 19 | 42 | 10 | 2 | -9 | . | .
O=C(NNC(=O)c1ccc(S(=O)(=O)N2CCCC2)cc1)c1ccc(Br)cc1 | . | . | 11 | . | . | . | . | .
Cc1cccc2c1Sc1ccc(Cl)cc1CC2N1CCNCC1 (stereo not drawn) | . | 14 | 100* | 67 | 63* | 102* | 39 | 46*
O=C(Nc1ccc(-n2ccc(C(F)(F)F)n2)cc1)Nc1cccc(Cl)c1 | 116* | 2 | 80* | -16 | 62* | 44 | 30 | 82*
CCC(CC)C1C(C#N)=C(N)Oc2n[nH]c(-c3ccccc3)c21 (stereo not drawn) | 3 | -2 | 35 | 4 | -7 | 33 | . | .
CCOC(=O)c1c(NC(=O)CSc2nnc(C)s2)sc2c1CCC(CC)C2 (stereo not drawn) | 3 | 33 | 13 | 4 | 33 | 39 | . | .
SMILES | Beta apoptosis | SKKanGAS inh | Mdm2-MdmX inh | Calb FLC | T cruzi inh | CSC inhib | Mdm2-MdmX conf | FLuc counter
CCOCc1c(C(=O)NC2=Nc3ccccc3NC(CC)=C2C(=O)OCC)oc2ccccc12 | 10 | 8 | 69* | -18 | 56* | 43 | 73* | 65*
N#CC1=C2SCC(O)(c3ccccc3)N2C(=O)CC1c1ccccc1 (stereo not drawn) | 15 | 18 | 76* | 10 | -2 | 54 | 74* | 58*
COc1ccc(S(=O)(=O)N2CCN(S(=O)(=O)c3ccc4c(c3)OCCO4)CC2)cc1 | 0 | -6 | 58* | -2 | -9 | 1 | 15 | .
CCCc1ccc(C(=O)NNC(=O)c2ccc(Br)cc2)cc1 | 4 | 12 | 17 | 16 | -4 | -20 | . | .
Cc1cccc(CNc2ncnc3ccc(-c4cccnc4)cc23)c1 | -9 | . | 10 | . | . | . | . | .
CCOC(=O)CNC(=O)CSc1nnc(CCc2nc3ccccc3[nH]2)n1C | -1 | -3 | 21 | 3 | -2 | -13 | . | .
CC1=NN(c2nc3ccccc3[nH]2)C(=O)C1Cc1ccccc1 (stereo not drawn) | 99* | 89* | 85* | -2 | 9 | 100* | 81* | 36*
Cc1cccc(-n2c(C)cc(/C=C3\C(=N)N4N=C(CC(C)C)SC4=NC3=O)c2C)c1 | 3 | 25 | 25 | -7 | 0 | -4 | . | .
Cc1noc(C)c1C(=O)Nc1nc2ccccc2s1 | . | . | -60 | . | . | . | . | .
Cc1ccc(C(=O)n2c(N)nc3ccccc32)cc1 | 20 | ? | 52* | 5 | -10 | 12 | 44* | 98*
NC(N)=Nc1nc(-c2ccccc2)c2cc(F)ccc2n1 | -1 | 0 | 66* | 4 | 21 | 7 | 60* | 49*
CN1CCN(c2ccc(-c3ccnn3C(=O)Nc3cccc(C(F)(F)F)c3)cc2)CC1 | 8 | . | -44 | . | 35 | 19 | . | .
COc1ccc(NC(=O)CSCC(=O)Nc2nnc(C)s2)cc1 | . | 4 | 2 | -5 | 1 | -5 | . | .
O=C(CCC1CCCN(Cc2ccc3c(c2)OCCO3)C1)NCc1ccccc1F (stereo not drawn) | 1 | -1 | -4 | -10 | 49 | -10 | . | .
